{"source": "ChEMBL document CHEMBL1148927", "about": "“A novel antimicrobial indolizinium alkaloid from Aniba panurensis” (J Nat Prod, 2004)", "key": {"Staphylococcus aureus [1]": {"tested_on": "Staphylococcus aureus", "experiment": "[…] activity against Staphylococcus aureus 385 at 100 ug/mL after 24 hrs by broth microdilution assay"}, "Enterococcus faecium [2]": {"tested_on": "Enterococcus faecium", "experiment": "[…] activity against Enterococcus faecium 1438 at 100 ug/mL after 18 hrs by broth microdilution assay", "type": "functional, organism-based", "in_short": "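E. faecium 1438 clinical isolate grown at 37 °C with 100 rpm shaking in Todd Hewitt broth with 0.5% yeast extract and 2% NaCl to exponential phase. Culture adjusted to A600 0.3, then diluted 1:1000. Added to dried sample in wells, incubated 18 h, and growth read at A650 against medium-only cultures. Chloramphenicol 100 µg/mL was the inhibition control.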"}, "Candida albicans": {"tested_on": "Candida albicans", "experiment": "Antifungal activity against Candida albicans 99-788 after 24 hrs by broth microdilution assay", "type": "functional", "in_short": "(§1)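 Clinical isolates grown in YM broth at 37 °C with shaking at 100 rpm to exponential phase, adjusted to A600 = 0.3, then diluted 1:150 (C. albicans) or 1:128 (C. neoformans). Samples dried in wells, culture added, and tested top dose 250 µg/mL plus five 2-fold dilutions. Incubation 24 h (C. albicans) or 72 h (C. neoformans). A650 read; MIC50 = concentration lowering A650 ≥50% vs medium-only cultures.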"}, "Cryptococcus neoformans [3]": {"tested_on": "Cryptococcus neoformans", "experiment": "Antifungal activity against Cryptococcus neoformans 96-1034 after 72 hrs by broth microdilution assay", "type": "functional", "in_short": "as §1"}, "Enterococcus faecium [4]": {"tested_on": "Enterococcus faecium", "experiment": "[…] activity against Enterococcus faecium 1438 by broth microdilution assay", "type": "functional"}, "Cryptococcus neoformans [5]": {"tested_on": "Cryptococcus neoformans", "experiment": "Antifungal activity against Cryptococcus neoformans 96-1034 by broth microdilution assay", "type": "functional", "in_short": "(§2)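 Broth microdilution in RPMI 1640 buffered with MOPS, following NCCLS guidelines; values reported as MIC90.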"}, "Clavispora lusitaniae": {"tested_on": "Clavispora lusitaniae", "experiment": "Antifungal activity against Candida lusitaniae by broth microdilution assay", "type": "functional", "in_short": "as §2"}, "Nakaseomyces glabratus": {"tested_on": "Nakaseomyces glabratus", "experiment": "Antifungal activity against Candida glabrata by broth microdilution assay", "type": "functional", "in_short": "as §2"}, "Pichia kudriavzevii": {"tested_on": "Pichia kudriavzevii", "experiment": "Antifungal activity against Candida krusei ATCC 6258 by broth microdilution assay", "type": "functional", "in_short": "as §2"}, "Candida parapsilosis": {"tested_on": "Candida parapsilosis", "experiment": "Antifungal activity against Candida parapsilosis ATCC 22019 by broth microdilution assay", "type": "functional", "settings": "Lodderomyces parapsilosis", "in_short": "as §2"}, "[6]": {"experiment": "Toxicity in sheep red blood cells assessed as hemolysis after 2 hrs", "type": "cell-based, Ovis aries", "settings": "erythrocyte", "in_short": "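Sheep red blood cells at 4% final in 0.2 mL, with samples serially diluted in phosphate-buffered saline; highest dose contained 5% DMSO. Incubated 2 h at 37 °C, then 0.1 mL taken to measure hemolysis.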"}, "[7]": {"experiment": "Lipophilicity, log K in octanol water", "type": "physicochemical"}, "Staphylococcus aureus [8]": {"tested_on": "Staphylococcus aureus", "experiment": "[…] activity against Staphylococcus aureus 385 after 24 hrs by broth microdilution assay"}}, "note": "The source made the active and inactive calls. The rule behind the calls is not given here."}
{"molecule": "O=C(O)c1cn(C2CC2)c2cc(N3CCNCC3)c(F)cc2c1=O", "values": [{"measurement": "Activity", "setting": "Staphylococcus aureus [1]", "result": "Active"}]}
{"molecule": "O=C(N[C@H](CO)[C@H](O)c1ccc([N+](=O)[O-])cc1)C(Cl)Cl", "values": [{"measurement": "Activity", "setting": "Enterococcus faecium [2]", "result": "Active"}]}
{"molecule": "CCCCCCCC/C=C\\c1c(C)c(/C=C\\CCCCCCCC)c2[n+](c1C)CCC2.O=C([O-])C(F)(F)F", "note": "[ANIBAMINE]", "values": [{"measurement": "MIC50", "setting": "Candida albicans", "result": 0.25, "unit": "µg/mL"}, {"measurement": "MIC90", "setting": "Candida albicans", "result": 0.5, "unit": "µg/mL"}, {"measurement": "MIC50", "setting": "Cryptococcus neoformans [3]", "result": 0.25, "unit": "µg/mL"}, {"measurement": "MIC50", "setting": "Enterococcus faecium [4]", "result": 0.25, "unit": "µg/mL"}, {"measurement": "MIC90", "setting": "Cryptococcus neoformans [5]", "result": 0.25, "unit": "µg/mL"}, {"measurement": "MIC90", "setting": "Clavispora lusitaniae", "result": 1, "unit": "µg/mL"}, {"measurement": "MIC90", "setting": "Nakaseomyces glabratus", "result": 2, "unit": "µg/mL"}, {"measurement": "MIC90", "setting": "Pichia kudriavzevii", "result": 0.5, "unit": "µg/mL"}, {"measurement": "MIC90", "setting": "Candida parapsilosis", "result": 0.5, "unit": "µg/mL"}, {"measurement": "Activity", "setting": "[6]", "result": "Toxic"}, {"measurement": "log K", "setting": "[7]", "result": 9.1}, {"measurement": "MIC50", "setting": "Staphylococcus aureus [8]", "result": "> 25", "unit": "µg/mL"}]}
